Data reported in ChEMBL document CHEMBL1142037, “Cyclization-activated prodrugs. Synthesis, reactivity and toxicity of dipeptide esters of paracetamol” (Bioorg Med Chem Lett, 2005).

Assays:
[1] = Half life required for the release of paracetamol; type: ADME
[2] = Relative rate constant for release of paracetamol was determined; type: ADME
[3] = Rate constant for release of paracetamol was determined; type: ADME
Mus musculus = species: Mus musculus; experiment: Effect on glutathione levels in mice; type: functional
Summary of the method: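 Male BALB/c mice (17–21 g, 5 weeks old), four per group, given a single ip dose of 3.3 mmol/kg in 30% propyleneglycol. Controls received vehicle ip. Livers were taken 2 h after dosing and kept on ice. Reduced glutathione in liver homogenate was measured at once with DTNB and reported as µmol/g tissue.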

T1/2 [1]	Krelative [2]	K obs [3]	Structure (SMILES)	Glutathione levels (Mus musculus)
2 min	0.41	0.0059 s⁻¹	CC(=O)Nc1ccc(OC(=O)CNC(=O)[C@@H]2CCCN2)cc1.O=C(O)C(F)(F)F	
16 min	0.05	0.00071 s⁻¹	CC(=O)Nc1ccc(OC(=O)CNC(=O)[C@@H](N)C(C)C)cc1.O=C(O)C(F)(F)F	3.87 umol/g tissue
14 min	0.06	0.000821 s⁻¹	CC(=O)Nc1ccc(OC(=O)CNC(=O)[C@@H](N)Cc2ccccc2)cc1.O=C(O)C(F)(F)F	2.68 umol/g tissue
		Too fast to be monitored	CC(=O)Nc1ccc(OC(=O)CN(C)C(=O)CN)cc1.O=C(O)C(F)(F)F	
20 min	0.04	0.00057 s⁻¹	CC(=O)Nc1ccc(OC(=O)[C@@H](NC(=O)CN)C(C)C)cc1.O=C(O)C(F)(F)F	
0.9 min	0.94	0.0134 s⁻¹	CC(=O)Nc1ccc(OC(=O)[C@H](C)NC(=O)CN)cc1.O=C(O)C(F)(F)F	
		Too fast to be monitored	CC(=O)Nc1ccc(OC(=O)[C@@H]2CCCN2C(=O)CN)cc1.O=C(O)C(F)(F)F	
0.8 min	1	0.0143 s⁻¹	CC(=O)Nc1ccc(OC(=O)CNC(=O)CN)cc1.O=C(O)C(F)(F)F	
		Too fast to be monitored	CNCC(=O)NCC(=O)Oc1ccc(NC(C)=O)cc1.O=C(O)C(F)(F)F	
2 min	0.4	0.00564 s⁻¹	CC(=O)Nc1ccc(OC(=O)[C@H](Cc2ccccc2)NC(=O)CN)cc1.O=C(O)C(F)(F)F	3.74 umol/g tissue
3 min	0.24	0.0034 s⁻¹	CC(=O)Nc1ccc(OC(=O)CNC(=O)[C@H](C)N)cc1.O=C(O)C(F)(F)F	
